Results from ChEMBL document CHEMBL4038317, “Discovery of a Benzamide Derivative That Protects Pancreatic β-Cells against Endoplasmic Reticulum Stress” (J Med Chem, 2017).
Calls of active or inactive are those of the source. The rule behind the calls is not given here.

How the values were obtained:
INS1 [1] = assay: Protection against tunicamycin ER stress-induced suppression of INS1 mRNA expression in rat INS-1 cells up to 1 uM after 24 hrs by qRT-PCR analysis; format: functional, cell-based
Summary of the method: (§1)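 INS-1 cells were exposed to tunicamycin 0.1 μg/mL with compound or DMSO for 24 h. INS1, INS2, PDX1 and MafA mRNA were measured by qRT-PCR and normalized to cyclophilin A by the comparative Ct method. Triplicate wells, 3 independent experiments.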

INS1 [2] = assay: Protection against tunicamycin ER stress-induced suppression of INS2 mRNA expression in rat INS-1 cells up to 1 uM after 24 hrs by qRT-PCR analysis; format: functional, cell-based; summary of the method: as §1
INS1 [3] = assay: Protection against tunicamycin ER stress-induced suppression of MafA mRNA expression in rat INS-1 cells up to 1 uM after 24 hrs by qRT-PCR analysis; format: functional, cell-based; summary of the method: as §1
[4] = biological target: T1, Eukaryotic translation initiation factor 2-alpha kinase 3 (Rattus norvegicus, UniProt Q9Z1Z1); assay: Inhibition of PERK activation in rat INS-1 cells assessed as suppression of tunicamycin-induced CHOP mRNA expression after 8 hrs by qRT-PCR analysis; format: cell-based
T1 sequence (Q9Z1Z1 whole entry): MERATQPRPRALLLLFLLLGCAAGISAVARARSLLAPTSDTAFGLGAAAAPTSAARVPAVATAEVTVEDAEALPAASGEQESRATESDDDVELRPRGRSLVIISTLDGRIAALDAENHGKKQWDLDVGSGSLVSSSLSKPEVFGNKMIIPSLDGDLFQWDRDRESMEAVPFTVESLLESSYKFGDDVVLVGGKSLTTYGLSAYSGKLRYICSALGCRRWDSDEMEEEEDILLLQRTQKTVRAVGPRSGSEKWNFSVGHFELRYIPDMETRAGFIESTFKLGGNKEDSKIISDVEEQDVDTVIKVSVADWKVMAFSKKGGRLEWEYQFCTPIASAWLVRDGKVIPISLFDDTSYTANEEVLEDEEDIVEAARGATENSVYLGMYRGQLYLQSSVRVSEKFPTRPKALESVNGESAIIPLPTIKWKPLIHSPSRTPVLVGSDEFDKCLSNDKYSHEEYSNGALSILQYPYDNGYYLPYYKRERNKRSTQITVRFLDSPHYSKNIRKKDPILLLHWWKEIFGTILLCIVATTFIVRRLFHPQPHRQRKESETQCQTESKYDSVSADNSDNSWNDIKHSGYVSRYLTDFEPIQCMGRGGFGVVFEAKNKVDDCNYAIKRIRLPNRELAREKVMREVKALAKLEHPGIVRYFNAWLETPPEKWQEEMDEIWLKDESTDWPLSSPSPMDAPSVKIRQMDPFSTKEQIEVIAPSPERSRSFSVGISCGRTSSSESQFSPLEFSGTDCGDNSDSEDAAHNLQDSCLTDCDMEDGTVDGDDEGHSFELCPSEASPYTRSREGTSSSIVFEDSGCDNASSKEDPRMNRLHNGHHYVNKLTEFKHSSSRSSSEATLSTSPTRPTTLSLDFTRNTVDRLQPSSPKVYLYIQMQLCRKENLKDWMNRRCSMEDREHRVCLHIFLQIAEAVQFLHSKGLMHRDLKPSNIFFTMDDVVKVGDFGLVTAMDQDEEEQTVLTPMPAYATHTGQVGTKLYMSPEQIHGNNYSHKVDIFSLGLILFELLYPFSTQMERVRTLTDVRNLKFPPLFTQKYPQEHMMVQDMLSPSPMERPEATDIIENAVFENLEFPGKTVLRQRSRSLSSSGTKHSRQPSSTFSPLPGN
Summary of the method: (§2)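 INS-1 cells, 4×10^5 per well, were exposed to tunicamycin 0.1 μg/mL with compound or DMSO for 8 h. qRT-PCR for ATF4, CHOP, Bip, GRP94, or spliced XBP1 using splicing-specific primers. Values were normalized to cyclophilin A by ΔΔCt and given as fold over untreated control. Triplicate wells, 3 independent experiments.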

[5] = biological target: T2, Cyclic AMP-dependent transcription factor ATF-6 alpha (Rattus norvegicus) (UniProt G3V909); assay: Inhibition of tunicamycin ER stress-induced ATF6 activation in rat INS-1 cells assessed as suppression of increase in Bip mRNA levels up to 10 uM after 8 hrs by qRT-PCR analysis; format: cell-based; summary of the method: as §2
T2 sequence (whole entry): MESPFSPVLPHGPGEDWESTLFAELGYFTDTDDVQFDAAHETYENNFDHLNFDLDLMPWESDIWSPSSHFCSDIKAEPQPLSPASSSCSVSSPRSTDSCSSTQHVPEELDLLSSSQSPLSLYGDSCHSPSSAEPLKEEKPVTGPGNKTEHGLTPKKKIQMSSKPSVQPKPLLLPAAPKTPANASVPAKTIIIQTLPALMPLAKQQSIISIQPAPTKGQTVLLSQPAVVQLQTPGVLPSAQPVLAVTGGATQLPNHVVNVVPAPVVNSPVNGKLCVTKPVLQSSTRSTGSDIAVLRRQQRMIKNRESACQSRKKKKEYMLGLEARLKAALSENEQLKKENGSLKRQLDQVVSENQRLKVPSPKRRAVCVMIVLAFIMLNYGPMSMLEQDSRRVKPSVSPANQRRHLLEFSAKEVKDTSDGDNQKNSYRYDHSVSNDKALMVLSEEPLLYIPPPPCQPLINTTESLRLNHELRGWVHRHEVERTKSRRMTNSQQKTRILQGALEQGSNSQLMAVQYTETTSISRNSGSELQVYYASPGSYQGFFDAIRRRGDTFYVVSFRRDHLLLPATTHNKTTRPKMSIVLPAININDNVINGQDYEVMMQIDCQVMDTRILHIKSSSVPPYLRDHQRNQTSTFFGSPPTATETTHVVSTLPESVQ

Mus musculus [6] = assay: Antidiabetic activity in STZ-induced diabetic C57BL/6 mouse model assessed as blood glucose level at 5 mg/kg, ip administrated qd with streptozotocin for 5 days followed by compound administration alone for 2 more weeks measured on every third day during 5 hr fasting (reference value: 422 mg/dL); format: functional
Mus musculus [7] = assay: Antidiabetic activity in STZ-induced diabetic overnight fasted C57BL/6 mouse model assessed as blood glucose level at 5 mg/kg, ip administrated qd with streptozotocin for 5 days followed by compound administration alone for 2 more weeks measured at 30 mins post last dose relative to control; format: functional, organism-based
Summary of the method: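 Same STZ/compound i.p. regimen in male C57BL/6 mice, vehicle group as control. Intraperitoneal glucose tolerance test in overnight-fasted mice: glucose 2 g/kg i.p., blood glucose read at set times after the glucose load.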

Rattus norvegicus = species: Rattus norvegicus; assay: Inhibition of IRE1alpha activation in rat INS-1 cells assessed as suppression of tunicamycin-induced increase in XBP1 mRNA levels up to 10 uM after 8 hrs by agarose gel electrophoresis method; format: cell-based
Summary of the method: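 INS-1 cells were exposed to tunicamycin 0.1 μg/mL with compound or DMSO for 8 h. Total XBP1 mRNA was amplified by RT-PCR, and the spliced and unspliced forms were separated electrophoretically.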

IC50 [4]: 37 nM
inhibition [5]: Active
Compound: O=C(NCc1ccc(C(F)(F)F)cc1)c1cccc(CN2CCCCC2)c1
Activity (INS1 [1]): Active
Activity (INS1 [2]): Active
Activity (INS1 [3]): Active
Activity (Mus musculus [6]): 314 mg/dL
Activity (Mus musculus [7]): Active
inhibition (Rattus norvegicus): Active
